# Assays:
# [1] = tested on: RXF 393; assay: Cytotoxicity against human RXF393 cells assessed as cell growth at 800 nM by sulforhodamine B assay relative to control; type: functional; settings: read-out: Activity
# [2] = tested on: EKVX; assay: Cytotoxicity against human EKVX cells assessed as cell growth at 800 nM by sulforhodamine B assay relative to control; type: functional; settings: read-out: Activity
# [3] = tested on: RXF 393; assay: Cytotoxicity against human RXF393 cells assessed as cell growth at 8 uM by sulforhodamine B assay relative to control; type: functional; settings: read-out: Activity
# [4] = tested on: MDA-MB-435; assay: Cytotoxicity against human MDA-MB-435 cells assessed as cell growth at 80 uM by sulforhodamine B assay relative to control; type: functional; settings: read-out: Activity
# [5] = tested on: HT-29; assay: Cytotoxicity against human HT-29 cells assessed as cell growth at 80 nM by sulforhodamine B assay relative to control; type: functional; settings: read-out: Activity
# [6] = tested on: OVCAR-8; assay: Cytotoxicity against human OVCAR8 cells assessed as cell growth at 8 uM by sulforhodamine B assay relative to control; type: functional; settings: read-out: Activity
# [7] = tested on: Candida albicans; assay: Antimicrobial activity against Candida albicans ATCC 90028 by CLSI method; type: functional, organism-based
# [8] = tested on: OVCAR-5; assay: Cytotoxicity against human OVCAR5 cells assessed as cell growth at 80 uM by sulforhodamine B assay relative to control; type: functional; settings: read-out: Activity
# [9] = tested on: BT-549; assay: Cytotoxicity against human BT549 cells by sulforhodamine B assay; type: functional
# Method in brief: (§1)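 Run at NCI in the DTP 60-cell-line human tumor panel by standard procedure. Compounds were first screened at a single concentration, then tested at five tenfold-spaced concentrations. GI50 is the concentration reducing treated-cell growth to half that of untreated controls; TGI is the concentration completely halting growth.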
# [10] = tested on: OVCAR-5; assay: Cytotoxicity against human OVCAR5 cells assessed as cell growth at 8 nM by sulforhodamine B assay relative to control; type: functional; settings: read-out: Activity
# [11] = tested on: T47D; assay: Cytotoxicity against human T47D cells assessed as cell growth at 80 uM by sulforhodamine B assay relative to control; type: functional; settings: read-out: Activity
# [12] = tested on: SK-MEL-28; assay: Cytotoxicity against human SK-MEL-28 cells assessed as cell growth at 8 uM by sulforhodamine B assay relative to control; type: functional; settings: read-out: Activity
# [13] = tested on: K562; assay: Cytotoxicity against human K562 cells assessed as cell growth at 8 nM by sulforhodamine B assay relative to control; type: functional; settings: read-out: Activity
# [14] = tested on: Malme-3M; assay: Cytotoxicity against human MALME-3M cells by sulforhodamine B assay; type: functional
# Method in brief: (§2)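 NCI Developmental Therapeutics Program 60-cell-line human tumor panel screen, run at NCI. A single-concentration pre-screen was followed by a five-concentration dose-response in 10-fold steps. GI50 is the concentration that reduces growth of treated cells to half that of untreated control cells. TGI is the concentration that completely halts growth.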
# [15] = tested on: SN12C; assay: Cytotoxicity against human SN12C cells assessed as cell growth at 800 nM by sulforhodamine B assay relative to control; type: functional; settings: read-out: Activity
# [16] = tested on: SW-620; assay: Cytotoxicity against human SW620 cells assessed as cell growth at 800 nM by sulforhodamine B assay relative to control; type: functional; settings: read-out: Activity
# [17] = tested on: UO-31; assay: Cytotoxicity against human UO31 cells assessed as cell growth at 80 uM by sulforhodamine B assay relative to control; type: functional; settings: read-out: Activity
# [18] = tested on: TK-10; assay: Cytotoxicity against human TK10 cells assessed as cell growth at 8 uM by sulforhodamine B assay relative to control; type: functional; settings: read-out: Activity
# [19] = tested on: ACHN; assay: Cytotoxicity against human ACHN cells assessed as cell growth at 800 nM by sulforhodamine B assay relative to control; type: functional; settings: read-out: Activity; method in brief: as §1
# [20] = tested on: LOX IMVI; assay: Cytotoxicity against human LOXIMVI cells assessed as cell growth at 800 nM by sulforhodamine B assay relative to control; type: functional; settings: read-out: Activity
# [21] = tested on: SK-MEL-28; assay: Cytotoxicity against human SK-MEL-28 cells assessed as cell growth at 80 nM by sulforhodamine B assay relative to control; type: functional; settings: read-out: Activity
# [22] = tested on: M14; assay: Cytotoxicity against human M14 cells assessed as cell growth at 800 nM by sulforhodamine B assay relative to control; type: functional; settings: read-out: Activity
# [23] = tested on: NCI-H23; assay: Cytotoxicity against human NCI-H23 cells assessed as cell growth at 8 nM by sulforhodamine B assay relative to control; type: functional; settings: read-out: Activity
# [24] = tested on: MCF7; assay: Cytotoxicity against human MCF7 cells assessed as cell growth at 800 nM by sulforhodamine B assay relative to control; type: functional; settings: read-out: Activity
# [25] = tested on: LOX IMVI; assay: Cytotoxicity against human LOXIMVI cells assessed as cell growth at 8 nM by sulforhodamine B assay relative to control; type: functional; settings: read-out: Activity
# [26] = tested on: MOLT-4; assay: Cytotoxicity against human MOLT4 cells assessed as cell growth at 80 nM by sulforhodamine B assay relative to control; type: functional; settings: read-out: Activity
# [27] = tested on: KM12; assay: Cytotoxicity against human KM12 cells assessed as cell growth at 8 nM by sulforhodamine B assay relative to control; type: functional; settings: read-out: Activity
# [28] = tested on: M14; assay: Cytotoxicity against human M14 cells by sulforhodamine B assay; type: functional; method in brief: as §2
# [29] = tested on: SN12C; assay: Cytotoxicity against human SN12C cells assessed as cell growth at 8 uM by sulforhodamine B assay relative to control; type: functional; settings: read-out: Activity
# [30] = tested on: 786-0; assay: Cytotoxicity against human 786-0 cells assessed as cell growth at 8 uM by sulforhodamine B assay relative to control; type: functional; settings: read-out: Activity; method in brief: as §1
# [31] = tested on: SK-MEL-5; assay: Cytotoxicity against human SK-MEL-5 cells assessed as cell growth at 8 uM by sulforhodamine B assay relative to control; type: functional; settings: read-out: Activity
# [32] = tested on: SF-295; assay: Cytotoxicity against human SF295 cells assessed as cell growth at 80 nM by sulforhodamine B assay relative to control; type: functional; settings: read-out: Activity
# [33] = tested on: UO-31; assay: Cytotoxicity against human UO31 cells assessed as cell growth at 8 uM by sulforhodamine B assay relative to control; type: functional; settings: read-out: Activity
# [34] = tested on: KM12; assay: Cytotoxicity against human KM12 cells by sulforhodamine B assay; type: functional; method in brief: as §2
# [35] = tested on: OVCAR-5; assay: Cytotoxicity against human OVCAR5 cells assessed as cell growth at 8 uM by sulforhodamine B assay relative to control; type: functional; settings: read-out: Activity
# [36] = tested on: HL-60(TB); assay: Cytotoxicity against human HL-60(TB) cells by sulforhodamine B assay; type: functional
# Method in brief: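 NCI Developmental Therapeutics Program 60-cell-line human tumor panel, standard procedure. Single-concentration prescreen first; active compounds then tested at five concentrations. GI50 is the concentration reducing growth of treated cells to half that of untreated controls.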
# [37] = tested on: MCF7; assay: Cytotoxicity against human MCF7 cells assessed as cell growth at 80 uM by sulforhodamine B assay relative to control; type: functional; settings: read-out: Activity
# [38] = tested on: SK-MEL-28; assay: Cytotoxicity against human SK-MEL-28 cells by sulforhodamine B assay; type: functional; method in brief: as §2
# [39] = tested on: SF-268; assay: Cytotoxicity against human SF268 cells assessed as cell growth at 8 nM by sulforhodamine B assay relative to control; type: functional; settings: read-out: Activity
# [40] = tested on: SR; assay: Cytotoxicity against human SR cells assessed as cell growth at 80 nM by sulforhodamine B assay relative to control; type: functional; settings: read-out: Activity
# [41] = tested on: DU-145; assay: Cytotoxicity against human DU145 cells assessed as cell growth at 8 nM by sulforhodamine B assay relative to control; type: functional; settings: read-out: Activity; method in brief: as §1
# [42] = tested on: M14; assay: Cytotoxicity against human M14 cells assessed as cell growth at 80 nM by sulforhodamine B assay relative to control; type: functional; settings: read-out: Activity
smiles,measurement,setting,value
C/C=C1\NC(=O)[C@H](Cc2ccccc2)NC(=O)[C@@H](C(C)C)NC(=O)[C@@H]([C@@H](C)CC)NC(=O)[C@H](NC(=O)[C@H](NC(=O)[C@H](CCCNCc2ccc(N3CCOCC3)cc2)NC(=O)[C@H]2CCCN2C(=O)[C@H](NC(=O)[C@@H](NC(=O)[C@@H](NC(=O)[C@H](NC(=O)CCCC(C)C)C(C)C)[C@@H](C)O)C(C)C)C(C)C)[C@@H](C)CC)[C@@H](C)OC(=O)[C@H](C(C)C)NC1=O,growth at 0.8 µM,[1],97%
same,growth at 0.8 µM,[2],53%
same,growth at 8 µM,[3],-47%
same,growth at 80 µM,[4],-9%
same,growth at 0.08 µM,[5],93%
same,growth at 8 µM,[6],-34%
same,IC50,[7],5.76 µM
same,MFC,[7],> 20 µM
same,MIC,[7],20 µM
same,growth at 80 µM,[8],-47%
same,GI50,[9],1.35 µM
same,TGI,[9]; read-out: pTGI (converted),2.82 µM
same,growth at 0.008 µM,[10],97%
same,growth at 80 µM,[11],-7%
same,growth at 8 µM,[12],-85%
same,growth at 0.008 µM,[13],103%
same,GI50,[14],1.7 µM
same,TGI,[14]; read-out: pTGI (converted),3.16 µM
same,growth at 0.8 µM,[15],86%
same,growth at 0.8 µM,[16],75%
same,growth at 80 µM,[17],-28%
same,growth at 8 µM,[18],-77%
same,growth at 0.8 µM,[19],90%
same,growth at 0.8 µM,[20],100%
same,growth at 0.08 µM,[21],99%
same,growth at 0.8 µM,[22],102%
same,growth at 0.008 µM,[23],105%
same,growth at 0.8 µM,[24],91%
same,growth at 0.008 µM,[25],95%
same,growth at 0.08 µM,[26],95%
same,growth at 0.008 µM,[27],106%
same,GI50,[28],1.41 µM
same,LC50,[28],4.68 µM
same,TGI,[28]; read-out: pTGI (converted),2.57 µM
same,growth at 8 µM,[29],-47%
same,growth at 8 µM,[30],-88%
same,growth at 8 µM,[31],-100%
same,growth at 0.08 µM,[32],99%
same,growth at 8 µM,[33],-76%
same,LC50,[34],> 75.9 µM
same,GI50,[34]; read-out: GI50,0.201 µM
same,GI50,[34]; read-out: pGI50 (converted),0.2 µM
same,growth at 8 µM,[35],-74%
same,GI50,[36],1.86 µM
same,CC50,[36]; read-out: pLC50 (the source's name) (converted),> 75.9 µM
same,TGI,[36]; read-out: pTGI (converted),5.25 µM
same,growth at 80 µM,[37],6%
same,GI50,[38],1.38 µM
same,TGI,[38]; read-out: pTGI (converted),2.57 µM
same,growth at 0.008 µM,[39],98%
same,growth at 0.08 µM,[40],106%
same,growth at 0.008 µM,[41],99%
same,growth at 0.08 µM,[42],97%
